Laboratory results as given in ChEMBL document CHEMBL3763072, “Structure activity relationship studies on chemically non-reactive glycine sulfonamide inhibitors of diacylglycerol lipase” (Bioorg Med Chem, 2016).
pIC50: −log10 of the molar value. Calls of active or inactive are those of the source. The calls are words filed in the database; no cut-off is given here.

Assays:
[1] = molecular target: T1, Diacylglycerol lipase-alpha (Homo sapiens, UniProt Q9Y4D2); assay: Inhibition of full length human C-terminal HA-tagged DAGLalpha expressed in HEK293 cells using DAG as substrate assessed as reduction in intracellular 2-AG level incubated for 20 mins by LC-MS analysis; format: cell-based
T1 sequence (Q9Y4D2 whole entry): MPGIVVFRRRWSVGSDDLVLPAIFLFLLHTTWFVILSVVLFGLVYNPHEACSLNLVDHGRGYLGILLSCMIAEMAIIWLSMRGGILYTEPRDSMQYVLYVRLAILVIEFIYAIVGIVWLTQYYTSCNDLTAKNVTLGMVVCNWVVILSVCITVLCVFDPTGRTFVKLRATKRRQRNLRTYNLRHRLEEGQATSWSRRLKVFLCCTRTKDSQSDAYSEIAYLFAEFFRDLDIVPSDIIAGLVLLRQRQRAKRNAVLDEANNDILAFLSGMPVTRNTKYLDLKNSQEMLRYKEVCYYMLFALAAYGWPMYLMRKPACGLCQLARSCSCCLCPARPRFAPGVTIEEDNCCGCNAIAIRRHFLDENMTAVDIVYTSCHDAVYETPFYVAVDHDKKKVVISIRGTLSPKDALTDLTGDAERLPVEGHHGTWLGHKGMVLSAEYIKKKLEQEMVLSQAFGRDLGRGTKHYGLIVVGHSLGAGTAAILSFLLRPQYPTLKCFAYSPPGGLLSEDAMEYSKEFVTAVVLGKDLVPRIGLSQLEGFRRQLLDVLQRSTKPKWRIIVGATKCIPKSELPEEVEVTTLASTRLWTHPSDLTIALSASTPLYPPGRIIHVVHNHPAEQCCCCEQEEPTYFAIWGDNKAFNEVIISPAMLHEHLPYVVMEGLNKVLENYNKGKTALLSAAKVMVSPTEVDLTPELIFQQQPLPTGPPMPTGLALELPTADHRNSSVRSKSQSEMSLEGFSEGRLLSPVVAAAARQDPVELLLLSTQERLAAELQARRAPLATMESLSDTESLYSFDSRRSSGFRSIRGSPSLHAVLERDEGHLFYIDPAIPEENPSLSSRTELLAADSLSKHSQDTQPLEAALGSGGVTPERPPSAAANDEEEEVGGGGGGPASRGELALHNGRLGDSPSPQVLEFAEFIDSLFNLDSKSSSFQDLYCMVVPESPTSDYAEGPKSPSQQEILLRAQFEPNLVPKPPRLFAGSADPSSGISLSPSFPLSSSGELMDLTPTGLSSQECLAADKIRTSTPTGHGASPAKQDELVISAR

[2] = system: HEK293; assay: Selectivity ratio of IC50 for full length human C-terminal HA-tagged DAGLalpha expressed in HEK293 cell membrane to IC50 for DAGLbeta (unknown origin); format: cell-based
[3] = molecular target: T2, Monoglyceride lipase (Homo sapiens) (UniProt Q99685); assay: Inhibition of MAGL (unknown origin) at 30 uM
T2 sequence (whole entry): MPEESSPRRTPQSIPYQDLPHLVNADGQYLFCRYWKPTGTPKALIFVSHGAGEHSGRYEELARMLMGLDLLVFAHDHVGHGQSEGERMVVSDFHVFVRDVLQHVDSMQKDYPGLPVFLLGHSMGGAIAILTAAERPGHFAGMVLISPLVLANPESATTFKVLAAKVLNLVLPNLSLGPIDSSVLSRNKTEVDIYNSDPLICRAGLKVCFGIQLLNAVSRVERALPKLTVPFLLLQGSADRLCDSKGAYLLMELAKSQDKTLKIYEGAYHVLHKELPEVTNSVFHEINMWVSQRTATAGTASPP

[4] = molecular target: T1, Diacylglycerol lipase-alpha; assay: Inhibition of full length human C-terminal HA-tagged DAGLalpha expressed in HEK293 cell membrane using DAG as substrate incubated for 20 mins by LC-MS analysis; format: cell-based
Method in brief: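 Cell-free DAGL-α enzyme assay run at pH 6.5. IC50 values are reported, with replicate counts (n) given per value.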

[5] = molecular target: T3, Pancreatic triacylglycerol lipase (Sus scrofa) (UniProt P00591); assay: Inhibition of porcine pancreatic lipase at 30 uM
T3 sequence (whole entry): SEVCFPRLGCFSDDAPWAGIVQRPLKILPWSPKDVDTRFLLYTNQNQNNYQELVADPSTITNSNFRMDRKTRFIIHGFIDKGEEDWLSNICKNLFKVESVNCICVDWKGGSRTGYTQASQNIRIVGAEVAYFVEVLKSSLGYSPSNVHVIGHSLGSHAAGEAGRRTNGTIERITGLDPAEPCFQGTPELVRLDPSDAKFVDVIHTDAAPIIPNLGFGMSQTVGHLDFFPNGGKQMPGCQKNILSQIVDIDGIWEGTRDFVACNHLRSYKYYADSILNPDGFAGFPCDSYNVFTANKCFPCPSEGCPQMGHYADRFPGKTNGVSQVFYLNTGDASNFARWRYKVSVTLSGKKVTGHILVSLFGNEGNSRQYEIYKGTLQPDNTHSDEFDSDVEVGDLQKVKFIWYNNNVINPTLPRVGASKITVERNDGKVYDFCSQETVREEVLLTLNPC

[6] = molecular target: T4, Diacylglycerol lipase-alpha (Homo sapiens) (UniProt Q9Y4D2); assay: Ratio of IC50 for full length human C-terminal HA-tagged DAGLalpha expressed in HEK293 cells assessed as reduction in intracellular 2-AG level to IC50 for full length human C-terminal HA-tagged DAGLalpha expressed in HEK293 cell membrane; format: cell-based
T4 sequence (whole entry): T1 sequence (Q9Y4D2 whole entry)

[7] = molecular target: T5, Diacylglycerol lipase-beta (Homo sapiens, UniProt Q8NCG7); assay: Inhibition of DAGLbeta (unknown origin)
T5 sequence (Q8NCG7 whole entry): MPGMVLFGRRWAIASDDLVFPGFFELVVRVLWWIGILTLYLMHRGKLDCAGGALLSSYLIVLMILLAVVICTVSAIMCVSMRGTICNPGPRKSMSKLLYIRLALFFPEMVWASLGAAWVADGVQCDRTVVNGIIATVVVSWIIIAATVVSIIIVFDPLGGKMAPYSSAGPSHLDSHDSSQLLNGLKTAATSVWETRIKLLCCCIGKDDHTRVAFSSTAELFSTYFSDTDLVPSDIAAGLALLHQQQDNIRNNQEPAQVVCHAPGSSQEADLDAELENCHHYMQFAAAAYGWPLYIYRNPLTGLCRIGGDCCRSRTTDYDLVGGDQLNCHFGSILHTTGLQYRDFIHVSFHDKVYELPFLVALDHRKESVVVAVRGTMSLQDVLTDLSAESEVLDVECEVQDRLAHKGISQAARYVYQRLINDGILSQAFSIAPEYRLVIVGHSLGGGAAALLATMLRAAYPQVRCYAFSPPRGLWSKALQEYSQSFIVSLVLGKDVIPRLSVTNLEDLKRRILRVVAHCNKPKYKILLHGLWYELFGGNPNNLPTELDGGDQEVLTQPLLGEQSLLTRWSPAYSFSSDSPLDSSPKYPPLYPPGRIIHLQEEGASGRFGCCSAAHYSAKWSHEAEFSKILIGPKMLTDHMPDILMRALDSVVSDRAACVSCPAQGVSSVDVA

[8] = Metabolic stability in mouse liver microsomes assessed as residual compound at 3 uM preincubated for 2 mins followed by NADPH addition measured after 10 mins by LC-MS analysis; format: ADME; conditions: read-out: Stability
[9] = Metabolic stability in human liver microsomes assessed as residual compound at 3 uM preincubated for 2 mins followed by NADPH addition measured after 10 mins by LC-MS analysis; format: ADME; conditions: read-out: Stability
[10] = Metabolic stability in rat liver microsomes assessed as residual compound at 3 uM preincubated for 2 mins followed by NADPH addition measured after 10 mins by LC-MS analysis; format: ADME; conditions: read-out: Stability
[11] = system: Mus musculus; assay: In vivo inhibition of DAGLalpha in ip dosed mouse assessed as reduction in 2-AG level in liver; format: functional, organism-based

Compound	pIC50 [1]	inhibition [3]	pIC50 [4]	pIC50 [7]	other results
O=C(O)CN(C1(c2ccc(-c3ccc(Cl)cc3Cl)cc2)CCC1)S(=O)(=O)c1ccc(OC(F)F)cc1	7.06	inactive	8.22	6.84	Ratio IC50 [2]: 24; inhibition [5]: inactive; Ratio IC50 [6]: 15
O=C(O)CN(Cc1ccc(-c2ccc(Cl)cc2Cl)cc1)S(=O)(=O)c1ccc(OC(F)F)cc1	–	–	7.52	–	–
O=C(O)CN(C1(c2cccc(-c3cc(Cl)cc(Cl)c3)c2)CCC1)S(=O)(=O)c1ccccc1Cl	–	–	6.29	–	–
O=C(O)CN(C1(c2ccc(-c3ccccc3OC(F)(F)F)cc2)CCC1)S(=O)(=O)c1ccc(OC(F)F)cc1	–	inactive	–	–	remaining at 10 min, 3 µM [8]: 100%; remaining at 10 min, 3 µM [9]: 78%; remaining at 10 min, 3 µM [10]: 100%
O=C(O)CN(c1cccc(-c2cccc(Cl)c2Cl)c1)S(=O)(=O)c1ccc(OC(F)F)cc1	7.84	inactive	8.62	7.40	inhibition [11]: Active
C[C@@H](c1ccc(-c2ccc(Cl)cc2Cl)cc1)N(CC(=O)O)S(=O)(=O)c1ccc(OC(F)F)cc1	–	–	7.74	–	–
